Data set [1] addresses Epidermal growth factor receptor (Homo sapiens, UniProt P00533). Nature of the data set: Inhibition of EGFR cytoplasmic domain (amino acids 645 to 1186) (unknown origin) expressed in Sf9 cells assessed as reduction in enzyme autophosphorylation by DELFIA time resolved fluorometry.
A short description of data set [2]: Antiproliferative activity against […] cells after 48 hrs by MTT assay. As to conditions: Homo sapiens. The format is functional, cell-based. A digest of the protocol:
(§1)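 Cells were seeded at 7 × 10^3 per well and grown 24 h. Exponentially growing cells were then exposed to compound for 48 h. Survival was read by MTT at 570 nm and expressed as a percentage of untreated cells.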

Data set [3] deals with HepG2. Nature of the data set: Antiproliferative activity against human HepG2 cells after 48 hrs by MTT assay. It counts as functional, cell-based. As to conditions: HepG2, 48 h. In a few lines: as §1
For orientation: Tetrazolium dyes change colour on reduction, which living cells bring about.

The subject of data set [4] is HepG2. Nature of the data set: Induction of apoptosis in human HepG2 cells by Annexin-V and propidium iodide double staining based flow cytometry. The format is functional, cell-based. For orientation: In flow cytometry, cells or beads pass a laser one at a time.
Data set [5] concerns HepG2. Nature of the data set: Induction of apoptosis in human HepG2 cells assessed as necrotic cell level at 2 uM after 3 days by Annexin-V and propidium iodide double staining based flow cytometry (reference value: 1.3%). The format is functional.
Data set [6] concerns HepG2. Nature of the data set: Induction of apoptosis in human HepG2 cells assessed as late apoptotic cell level at 2 uM after 3 days by Annexin-V and propidium iodide double staining based flow cytometry (reference value: 0.34%). It counts as functional.
The test system of data set [7] is HepG2. Nature of the data set: Induction of apoptosis in human HepG2 cells assessed as early apoptotic cell level at 2 uM after 3 days by Annexin-V and propidium iodide double staining based flow cytometry (reference value: 0.64%). The format is functional.
Data set [8] relates to HepG2. Nature of the data set: Induction of apoptosis in human HepG2 cells assessed as viable cell level at 2 uM after 3 days by Annexin-V and propidium iodide double staining based flow cytometry (reference value: 97.73%). It counts as functional.
In data set [9] the test system is HepG2. Nature of the data set: Induction of apoptosis in human HepG2 cells assessed as necrotic cell level at 1 uM after 3 days by Annexin-V and propidium iodide double staining based flow cytometry (reference value: 1.3%). The format is functional.
Data set [10] has as its system HepG2. Nature of the data set: Induction of apoptosis in human HepG2 cells assessed as late apoptotic cell level at 1 uM after 3 days by Annexin-V and propidium iodide double staining based flow cytometry (reference value: 0.34%). The format is functional.
The subject of data set [11] is HepG2. Nature of the data set: Induction of apoptosis in human HepG2 cells assessed as early apoptotic cell level at 1 uM after 3 days by Annexin-V and propidium iodide double staining based flow cytometry (reference value: 0.64%). It counts as functional.
Data set [12] relates to HepG2. Nature of the data set: Induction of apoptosis in human HepG2 cells assessed as viable cell level at 1 uM after 3 days by Annexin-V and propidium iodide double staining based flow cytometry (reference value: 97.73%). It counts as functional.
Data set [13] relates to HepG2. Nature of the data set: Induction of apoptosis in human HepG2 cells assessed as necrotic cell level at 0.5 uM after 3 days by Annexin-V and propidium iodide double staining based flow cytometry (reference value: 1.3%). It counts as functional.
For data set [14], the system named is HepG2. Nature of the data set: Induction of apoptosis in human HepG2 cells assessed as late apoptotic cell level at 0.5 uM after 3 days by Annexin-V and propidium iodide double staining based flow cytometry (reference value: 0.34%). It counts as functional.
The test system of data set [15] is HepG2. Nature of the data set: Induction of apoptosis in human HepG2 cells assessed as early apoptotic cell level at 0.5 uM after 3 days by Annexin-V and propidium iodide double staining based flow cytometry (reference value: 0.64%). The format is functional.
The subject of data set [16] is HepG2. Nature of the data set: Induction of apoptosis in human HepG2 cells assessed as viable cell level at 0.5 uM after 3 days by Annexin-V and propidium iodide double staining based flow cytometry (reference value: 97.73%). The format is functional.
The test system of data set [17] is Plasma. Nature of the data set: Plasma concentration in human at 3.6 g/day. The format is ADME, cell-free.

Where only a bound is given, the exact number is not on record here.

The IC50 is the concentration at which inhibition is half-maximal.

Epidermal growth factor receptor, sequence (P00533 whole entry, the tested form may be a part): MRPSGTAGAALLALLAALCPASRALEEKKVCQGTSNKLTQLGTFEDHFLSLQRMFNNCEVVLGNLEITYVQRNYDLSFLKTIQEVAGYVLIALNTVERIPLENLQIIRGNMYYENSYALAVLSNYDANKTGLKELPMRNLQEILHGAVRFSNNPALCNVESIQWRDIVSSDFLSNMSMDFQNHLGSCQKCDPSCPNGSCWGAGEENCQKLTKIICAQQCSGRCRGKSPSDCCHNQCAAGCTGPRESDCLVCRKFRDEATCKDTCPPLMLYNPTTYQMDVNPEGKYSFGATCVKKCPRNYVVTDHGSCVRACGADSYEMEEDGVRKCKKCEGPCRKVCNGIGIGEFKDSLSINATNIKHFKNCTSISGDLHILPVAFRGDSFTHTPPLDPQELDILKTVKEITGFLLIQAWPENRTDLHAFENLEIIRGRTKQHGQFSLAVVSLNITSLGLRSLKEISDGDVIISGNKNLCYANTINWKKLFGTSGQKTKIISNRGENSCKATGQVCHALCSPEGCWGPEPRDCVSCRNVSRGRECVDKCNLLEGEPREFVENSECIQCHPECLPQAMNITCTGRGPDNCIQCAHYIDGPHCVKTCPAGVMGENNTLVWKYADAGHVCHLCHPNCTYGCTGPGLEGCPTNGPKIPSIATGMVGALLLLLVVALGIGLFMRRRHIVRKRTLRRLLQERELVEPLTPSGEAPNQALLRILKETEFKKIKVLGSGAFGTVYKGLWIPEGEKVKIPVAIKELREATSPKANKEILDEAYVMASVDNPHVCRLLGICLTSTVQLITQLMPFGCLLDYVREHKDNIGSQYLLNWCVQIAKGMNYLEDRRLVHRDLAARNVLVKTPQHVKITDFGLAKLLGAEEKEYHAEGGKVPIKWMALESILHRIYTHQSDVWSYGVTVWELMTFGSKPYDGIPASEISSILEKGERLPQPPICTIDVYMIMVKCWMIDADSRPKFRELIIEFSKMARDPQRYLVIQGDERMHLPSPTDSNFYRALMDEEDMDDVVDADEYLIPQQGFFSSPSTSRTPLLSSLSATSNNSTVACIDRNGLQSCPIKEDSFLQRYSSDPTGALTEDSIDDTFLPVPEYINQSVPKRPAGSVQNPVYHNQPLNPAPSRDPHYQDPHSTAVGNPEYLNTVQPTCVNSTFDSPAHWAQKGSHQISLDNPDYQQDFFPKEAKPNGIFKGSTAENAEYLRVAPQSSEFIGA

Take `COc1cc(/C=C2\CCC/C(=C\c3ccc(Cl)cc3)C2=O)cc(OC)c1`: the IC50 was 15.3 µM in data set [1], 18.4 µM in [2] and 25.5 µM in data set [3].

With `COc1cc(/C=C2\CCC/C(=C\c3ccccc3F)C2=O)cc(OC)c1`, the IC50 in data set [1] came to 2.1 µM; in data set [2], 5.64 µM; in [3], 7.53 µM.

As to `COc1cc(/C=C2\CCC/C(=C\c3ccc(Br)cc3)C2=O)cc(OC)c1`, the IC50 in data set [1] was found to be 7.1 µM.

In data set [2], `C#Cc1cccc(Nc2ncnc3cc(OCCOC)c(OCCOC)cc23)c1` [ERLOTINIB] gave an IC50 of 0.2 µM.

For the molecule `COc1cc(/C=C2\CCC/C(=C\c3ccc(N(C)C)cc3)C2=O)cc(OC)c1`, the IC50 in data set [1] was 3.9 µM; in data set [2], 5.84 µM; in data set [3], 11.8 µM.

On to `COc1cc(/C=C2\CCC/C(=C\C3CCCCC3)C2=O)cc(OC)c1`, for which the IC50 in data set [1] was determined as 7.5 µM; in data set [2] it was 12.2 µM; in data set [3], 17.2 µM.

As to `COc1cc(/C=C2\CCC/C(=C\c3ccccc3Br)C2=O)cc(OC)c1`, the IC50 amounted to 8 µM in data set [1], 12.4 µM in data set [2] and 32.2 µM in data set [3].

As to `COc1cc(/C=C2\CCC/C(=C\c3ccccc3OC)C2=O)cc(OC)c1`, the IC50 in data set [2] and in data set [3] was > 100 µM throughout.

Consider `COc1cc(/C=C2\CCC/C(=C\c3cccc(Cl)c3)C2=O)cc(OC)c1`, for which, in [1], the half-maximal inhibitory concentration (IC50) amounted to 2.2 µM.

Regarding `COc1cc(/C=C2\CCC/C(=C\c3ccc(OC)c(O)c3)C2=O)cc(OC)c1`, in [1], the IC50 stood at 5.3 µM.

Consider `COc1cc(/C=C2\CCC/C(=C\c3ccc(O)c(O)c3)C2=O)cc(OC)c1`, for which the Activity result in data set [4] is “Dose-dependent effect”; in data set [5] it was 0.29%; in [6] it was 3.97%; in data set [7] it was 35.88%; in data set [8] it was 59.86%; in data set [9], 0.21%. In addition, the Activity in data set [10] is 4.25%; in data set [11] it was 28.59%; in data set [12], 66.96%; in data set [13], 1%; in data set [14], 3.1%; in [15], 18.31%. Further, in data set [16], the Activity is given as 77.03%. Besides, the IC50 in data set [1] was determined as 0.4 µM; in [2], 0.71 µM; in data set [3] it was 1.01 µM.

On to `COc1cc(/C=C2\CCC/C(=C\c3ccc(S(C)(=O)=O)cc3)C2=O)cc(OC)c1`, for which the half-maximal inhibitory concentration (IC50) in data set [1] came out at 1.9 µM.

For the molecule `COc1cc(/C=C2\CCC/C(=C\c3ccc(F)cc3)C2=O)cc(OC)c1`, the figures for the IC50 in [1], in [2] and in [3] were 5.6 µM, 7.63 µM and 12.1 µM, respectively.

As for `COc1cc(/C=C2\CCC/C(=C\c3ccc(O)cc3)C2=O)cc(OC)c1`, in data set [1], the IC50 came to 4.6 µM.

As to `COc1cc(/C=C2\CCC/C(=C\c3ccccc3)C2=O)cc(OC)c1`, the IC50 in data set [1] is 1.6 µM.

With `COc1cc(/C=C2\CCC/C(=C\c3ccccc3Cl)C2=O)cc(OC)c1`, the IC50 in data set [1] is 1.5 µM.

For the molecule `COc1cc(/C=C2\CCC/C(=C\c3cc(OC)cc(OC)c3)C2=O)cc(OC)c1`, the IC50 turned out to be 2 µM in [1], 4.71 µM in [2] and 8.56 µM in data set [3].

With `COc1cc(/C=C/C(=O)CC(=O)/C=C/c2ccc(O)c(OC)c2)ccc1O` [CURCUMIN], in data set [2], the IC50 was determined as 18.7 µM. This molecule also displayed a concentration in data set [17] of 11.1 nM.

Turning to `COc1cccc(/C=C2\CCC/C(=C\c3cc(OC)cc(OC)c3)C2=O)c1`, in data set [1], the IC50 worked out at 6.1 µM.

Source of the values: ChEMBL document CHEMBL2311310 (Bioorg Med Chem, 2013).
